Measured values published in publication PMC11756393 (Scientific Reports, 2025).

Key:
[1] = system: macrophages (human monocytes THP-1 differentiated); assay: MTT cytotoxicity assay on macrophages; assay type: cell-based; conditions: SI as a marker of toxicity
In short: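 THP-1 monocytes were differentiated to macrophages and grown at 37 °C, 5% CO2 in RPMI 1640 with 10% FBS. Test compound added in triplicate; untreated wells and medium with 1% DMSO served as controls. After 72 h, MTT was added for 4 h, formazan dissolved in DMSO and absorbance read at 490 nm. CC50 by probit analysis, mean ± SD; SI = CC50/amastigote IC50.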

[2] = system: L. tropica promastigotes; assay: MTT assay on promastigotes; assay type: cell-based, Leishmania tropica; conditions: for Combined effect with meglumine antimonate on promastigotes (in words): combination with MA, compared with MA monotherapy; for Inhibitory activity on promastigotes (in words): compound alone, compared with meglumine antimonate
In short: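 L. tropica promastigotes grown at 24 °C in RPMI 1640 with 10% FBS, seeded at 5 × 10^5 cells/ml and left overnight. Test compound then added in triplicate for 72 h. MTT for 4 h, formazan dissolved in DMSO, absorbance read at 490 nm. IC50 from nonlinear regression against untreated control. Meglumine antimonate combinations scored by combination index and isobologram additivity line.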

Compound: COc1ccc(C2Oc3ccccc3C=C2[N+](=O)[O-])cc1 (stereo not drawn) [Compound 4d, 2-(4-methoxyphenyl)-3-nitro-2H-chromene]
- Safety for mammalian macrophages judged by SI (in words) [1]: highly safe

Compound: O=[N+]([O-])C1=Cc2ccccc2OC1c1cccc(OCc2ccc([N+](=O)[O-])cc2)c1 (stereo not drawn) [Compound 4o, 3-nitro-2-(3-((4-nitrobenzyl)oxy)phenyl)-2H-chromene]
- Safety for mammalian macrophages judged by SI (in words) [1]: highly safe
- Combined effect with meglumine antimonate on promastigotes (in words) [2]: most pronounced synergistic effects
- Inhibitory activity on promastigotes (in words) [2]: comparable to meglumine antimonate

Compound: Cc1ccc(COc2cccc(C3Oc4ccccc4C=C3[N+](=O)[O-])c2)cc1 (stereo not drawn) [Compound 4k, 2-(3-((4-methylbenzyl)oxy)phenyl)-3-nitro-2H-chromene]
- Combined effect with meglumine antimonate on promastigotes (in words) [2]: most pronounced synergistic effects
- Inhibitory activity on promastigotes (in words) [2]: comparable to meglumine antimonate

Compound: O=[N+]([O-])C1=Cc2ccccc2OC1c1cccc(OCc2ccc(Cl)cc2)c1 (stereo not drawn) [Compound 4n, 2-(3-((4-chlorobenzyl)oxy)phenyl)-3-nitro-2H-chromene]
- Safety for mammalian macrophages judged by SI (in words) [1]: highly safe
- Combined effect with meglumine antimonate on promastigotes (in words) [2]: most pronounced synergistic effects
- Inhibitory activity on promastigotes (in words) [2]: comparable to meglumine antimonate
